The list is not random: actives were taken first. Their share in the collection is about 11%.
Diaphorase inh: counter-screen for diaphorase-based assays: diaphorase inhibitors and chemical oxidizers | diaphorase resazurin-to-resorufin fluorescence, NADH, 16 min; bacterial (C. kluyveri) enzyme, not human | inhibition, % at 20 µM | 190,000 tested, 0.69% active;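 active = primary screen inhibition at 20 µM above a set limit, cut at about 50% in these data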;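 also: plate controls were DMSO with full reaction for no effect and wells lacking NADH for full effect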
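Assay system – diaphorase enzyme from Clostridium kluyveri · Amount – diaphorase 0.14 U/mL (working solution) · Times – reaction incubation of 16 min at room temperature · Controls – No-NADH positive control and DMSO neutral control · Signal – resorufin fluorescence 544/590 nm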
WT yeast gro inh: growth inhibition of WT yeast, mitochondrial fusion screen; 190,000 tested, 2.1% active; inhibition, % at 10 µM; mitochondrial fusion phenotypic screen, WT strain; in the data active = inhibition above about 58%; tested in S. cerevisiae
L major viab: inhibitors of Leishmania major promastigote growth; Leishmania major promastigotes, resazurin fluorescence viability; 200,000 tested, 9% active; inhibition, % at 10 µM; AID 1063;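 also: promastigotes grown with compound for 44 hours at 28 °C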
G6PDH counter: inhibits Leuconostoc G6PDH, flagging false hits in G6PDH-based assays; Purified L. mesenteroides G6PDH, diaphorase/resazurin coupled fluorescence, 45 min; inhibition, % at 5 µM; 200,000 tested, 0.12% active; AID 1020
Diaphorase act: diaphorase activation or chemical reduction counter-screen | Diaphorase/resazurin coupled assay, resorufin fluorescence, 16 min; active compounds read high; 1 = vehicle wells, 0 = NADH-free wells | 190,000 tested, 0.005% active | activation factor at 20 µM;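 active = diaphorase activity raised at least twofold by the compound at 20 µM; inactive = activation factor below 2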
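Assay system: Purified diaphorase enzyme from Clostridium kluyveri | Amount: Enzyme 0.07 U/mL final | Dosing: Compound 20 µM once, DMSO 1% | Timing: 16 min reaction at room temperature | Detection: Fluorescence, excitation 544 nm and emission 590 nm | Evaluation: Higher resorufin formation from activation or reduction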
The depositor's hits bear a star; nt = no result shown; ! = not active in a repeat. Rule as the data show it, unless noted: active = inhibition above about 50%; inactive = the rest.

SMILES	Diaphorase inh	WT yeast gro inh	L major viab	G6PDH counter	Diaphorase act
O=C(c1ccc(S(=O)(=O)N2CCOCC2)cc1)N(c1cccc(Cl)c1)C1C=CS(=O)(=O)C1 (stereo not drawn)	18	4	-5	4	0.8
CCCn1nc([N+](=O)[O-])c(C(C#N)c2nc3ccccc3s2)c(Cl)c1=O (stereo not drawn)	34	78*	2	3	0.7
CN(C)c1ccc(N=Nc2ccc(S(=O)(=O)O)cc2)c2ccccc12	26	6	2	-3	0.7
O=C(NCc1ccco1)c1cccnc1Cl	-3	-11	-8	-5	1
Cc1cc(C(=O)Cn2nc(C(=O)O)c3ccccc3c2=O)c(C)n1-c1ccc(F)cc1	18	16	-6	-6	0.8
COc1ccc(C(=O)N/C(=C/c2cccs2)C(=O)NC(C)(C)C)cc1OC	3	-9	-1	6	1
C=CCOC(=O)N1CCN(c2cccc(C(F)(F)F)c2)CC1	24	11	-2	4	0.8
Cc1[nH][nH]c(=O)c1C(c1ccc(-c2ccc(Cl)c(C(=O)O)c2)o1)c1c(C)[nH][nH]c1=O	48	-1	-5	33	0.5
O=C(CN1C(=O)NC2(CCc3ccccc32)C1=O)c1ccc2c(c1)OCCO2 (stereo not drawn)	9	-5	-8	2	0.9
CC(=O)Nc1ccc(-c2csc(NC(=O)CCCc3cccs3)n2)cc1	15	-12	75*	-4	0.8
O=C(CSc1cccc2cccc(Cl)c12)NC1=NCCS1	20	10	-4	8	0.8
COc1ccc(NC(=O)CC2C(=O)N(c3cccc(OC)c3)C(=O)N2Cc2ccco2)cc1 (stereo not drawn)	-8	-16	-3	7	1.1
COC(=O)c1cc2ccsc2n1Cc1cccc(F)c1	21	22	40	6	0.8
Cc1cccc(CCNC(=O)C2CCN(S(=O)(=O)c3ccccc3)CC2)c1	16	9	12	-3	0.8
CCC1Cc2c(nc(N)c3c(N)nc(N4CCOCC4)c(C#N)c23)O1 (stereo not drawn)	29	-8	13	10	0.7
CCCCn1c(CN2CCN(C)CC2)nc2ccccc21	-18	-6	61*	13	1.2
COc1ccc(Cc2nc3ccccc3[nH]2)cc1OC	6	-23	-2	1	0.9
CCOP(=O)(OCC)c1nc(-c2cccc3ccccc23)oc1NCCc1ccc(OC)cc1	25	70*	97*	10	0.7
O=C(COC(=O)C1CC1)Nc1ccccc1Sc1ccccc1	12	-4	-5	10	0.9
COc1ccc2[nH]cc(CCNS(=O)(=O)c3ccccc3)c2c1	34	4	-1	9	0.7
C=C(C)C1CC=C(C)/C(=N\NC(=S)Nc2ccc(C)cc2)C1 (stereo not drawn)	66*	61*	14	5	0.3
COc1cc(/C=N/n2cnnc2)ccc1OCc1ccccc1	4	64*	80*	4	1
COc1ccccc1OCCN1C(=O)S/C(=C\c2ccco2)C1=O	18	0	55*	0	0.8
CCOC(=O)N1CCN(CC(O)COC2CC(C)CCC2C(C)C)CC1 (stereo not drawn)	0	77*	95*	3	1
Cc1cccc(Cn2c(=O)n(-c3ccc(CC(=O)NCc4ccco4)cc3)c(=O)c3sccc32)c1	-6	-4	63*	12	1.1
SMILES	Diaphorase inh	WT yeast gro inh	L major viab	G6PDH counter	Diaphorase act
COc1ccc(CN2CCCC(C(=O)N(C)Cc3ccccc3)C2)cc1OC (stereo not drawn)	21	-13	86*	5	0.8
COC(=O)c1ccccc1NC(=O)C12CCC(C)(C(=O)O1)C2(C)C (stereo not drawn)	17	-15	1	10	0.8
O=C(NC(=S)N1CCN(Cc2ccc3c(c2)OCO3)CC1)c1cccc(Br)c1	21	60*	6	10	0.8
O=C(NCc1ccccc1)C(Cc1ccccc1)NS(=O)(=O)c1cccc2nsnc12 (stereo not drawn)	0	16	93*	-2	1
Cc1nn(-c2ccccc2)c(N2CCCC2)c1/C=N/NC(=O)c1cccc(S(=O)(=O)Nc2ccc(Cl)cc2)c1	15	-25	52*	-28	0.9
O=C(Nc1ccccc1)N1CCCC2CCCCC21 (stereo not drawn)	15	2	2	-1	0.8
CCc1nc(C)cn1S(=O)(=O)c1ccc([N+](=O)[O-])cc1	7	-16	100*	10	0.9
O=C(CCCC(=O)N(c1ccc2c(c1)OCCO2)C(C(=O)NC1CCCCC1)c1ccc(F)cc1)Nc1ccccn1 (stereo not drawn)	10	20	-1	11	0.9
O=C(Nc1ccc(N2CCOCC2)cc1)c1cccc(S(=O)(=O)N2CCCCC2)c1	18	1	98*	14	0.8
O=S(=O)(C/C(=C/CO)S(=O)(=O)c1ccccc1)c1ccccc1	3	-8	55*	-3	1
O=C(NCCCN1CCOCC1)c1c(O)c2ccccc2[nH]c1=O	6	2	7	12	0.9
CCCC/C(=N\NC(=O)c1ccc(Br)o1)c1ccccc1	4	0	89*	6	1
O=C(COC(=O)CC(c1ccccc1)c1ccccc1)Nc1ccc(F)c(F)c1	28	59*	4	11	0.7
CC1=CN2C(=N)/C(=C/c3ccc(Sc4ccc(Cl)cc4)o3)C(=O)N=C2S1	12	24	6	-14	0.9
CC1Cc2ccccc2N1C(=O)Cn1c(=O)oc2cc(S(=O)(=O)N3CCCCC3)ccc21 (stereo not drawn)	31	-10	100*	9	0.7
CC(C)NC(=S)NC(=O)/C=C/c1ccc(F)cc1	1	18	-1	-2	1
Cc1ccc(Cl)cc1N1CCN(S(C)(=O)=O)CC1	5	2	0	6	1
CS(=O)(=O)N(CC(=O)NCc1ccc2c(c1)OCO2)c1ccc(Cl)cc1	13	80*	-1	-4	0.9
Cc1cccc2c1N(CCCOc1ccc(C(C)(C)C)cc1)C(=O)C2=O	28	97*	-1	7	0.7
CN(C)S(=O)(=O)c1cccc(NC(=S)N/N=C/C2CC=CCC2)c1 (stereo not drawn)	11	3	6	-2	0.9
OC(CNCC(c1ccc(Cl)cc1Cl)c1c[nH]c2ccccc12)c1ccccc1 (stereo not drawn)	-7	98	100*	6	1.1
COc1ccc(-c2cn(-c3ccccc3)c3[n+]2CCS3)cc1	5	-2	85*!	-5	0.9

Screens (PubChem)
